Measurements of several laboratories.
Each line is one published result; the experiments were not run side by side.
Target: Mitogen-activated protein kinase kinase kinase 14 (MAP3K14, Homo sapiens, UniProt Q99558)

Structure (SMILES)	assay	conditions	measurement	value
N#CC1(c2ccccn2)CCN(Cc2cc(C(=O)O)c(=O)n3ccccc23)CC1	cell-free assay, competition with immobilised ligand	1 µM	remaining binding	73%
Nc1ncc(-c2nc(N3CCOCC3)nc(N3CCOCC3)n2)c(C(F)F)n1	binding, competition with immobilised ligand	10 µM	remaining binding	70%
O=c1[nH]c2ccccc2n1C1CCN(Cc2ccc(-c3[nH]c4cc5ncnc5cc4nc3-c3ccccc3)cc2)CC1	cell-free assay	0.5 µM	remaining signal	96.8%
COc1ncccc1-c1cnn2ccc(N3CCN(C(=O)OC(C)C)CC3)nc12	binding, competition with immobilised ligand	1 µM	remaining binding	100%
Cn1cc(-c2cc(F)cc(N3CCn4c(cc5c4CCCC5)C3=O)c2CO)cc(Nc2ccc(N3CCN(C4COC4)CC3)cn2)c1=O	enzyme activity, inhibitor	0.1 µM	inhibition	6%
CC(C)(C)c1cc(C=C(C#N)C#N)cc(Br)c1O	enzyme activity, inhibitor	0.5 µM	remaining activity	97.3%
Cn1cncc1[C@](O)(COc1ccc(C#N)cc1-c1ccc(OC(F)(F)F)cc1)c1ccc(C#N)cc1	cell-free assay, competition with immobilised ligand	1 µM	remaining binding	88%
Cn1cc(-c2cccc(N3CCc4c(sc5c4CC(C)(C)C5)C3=O)c2CO)cc(Nc2ccncn2)c1=O	enzyme activity, inhibitor	1 µM	inhibition	-3%
